Assay outcomes: PubChem BioAssay, several laboratories
Most compounds without a hit are left out; they make up all but 2.6% or so of the library.
SENP8 block-1: SENP8 protease inhibitors, primary screen, biochemical, luminescence | Sentrin-specific protease 8 (Homo sapiens), Q96LD8 | purified SENP8, Z-RLRGG-aminoluciferin cleavage | inhibition, % at 10 µM | 1.2% of 330,000 active | AID 2540, 2010; in the data active = inhibition above about 50%
SENP8 block-2: human SENP8 protease inhibitors, primary screen, biochemical, fluorescence, Nedd8 protein substrate, uHTS; AID 602440, 2012; 0.64% of 360,000 active; recombinant SENP8; inhibition, % at 20 µM; Sentrin-specific protease 8 (Homo sapiens), Q96LD8; in the data active = inhibition mostly above about 40%, no sharp cut-off; inactive = mostly below about 27%
SENP1 inh: human SENP1 catalytic domain inhibitors, primary screen, biochemical, FRET, uHTS | Sentrin-specific protease 1 (Homo sapiens), Q9P0U3 | recombinant SENP1 catalytic domain, CyPet-SUMO1-YPet FRET cleavage | inhibition, % at 10 µM | 0.21% of 360,000 active | AID 624204, 2012;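 active = inhibition at least 30% at 10 µM, raw YFP signal under a set limit, fluorescence ratio 0.5 to 1.5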;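 also: 0% = enzyme with DMSO and 100% = no enzyme wells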
Target sequence (Q9P0U3 419-644 limits assumed): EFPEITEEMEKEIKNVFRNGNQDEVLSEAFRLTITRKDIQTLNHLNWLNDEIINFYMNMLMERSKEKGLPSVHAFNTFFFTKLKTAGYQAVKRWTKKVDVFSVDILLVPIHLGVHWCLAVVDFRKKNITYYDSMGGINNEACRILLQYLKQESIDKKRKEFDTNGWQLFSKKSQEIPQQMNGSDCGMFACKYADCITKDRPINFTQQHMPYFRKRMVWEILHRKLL
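Test system: hSENP1 catalytic domain, recombinant; Amount: 20 pM final SENP1 enzyme; Medium: Tris pH 8 buffer plus EDTA, NaCl, BME, BSA, NP40, catalase; Schedule: 50 min enzyme reaction, room temperature, light-protected; Technique: FRET fluorescence in CFP and YFP emission channels; Controls: no-enzyme wells low, DMSO-plus-enzyme wells high control.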
SENP6 block: SENP6 protease inhibitors, primary screen, biochemical, luminescence, uHTS | AID 2599, 2010 | Recombinant SENP6 catalytic domain, aminoluciferin luminescence | inhibition, % at 10 µM | Sentrin-specific protease 6 (Homo sapiens), Q9GZR1 | 1.8% of 330,000 active;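 active = inhibition above about 50% at the single tested dose, limit read from the data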;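 also: plate controls were DMSO wells with enzyme for no effect and DMSO wells lacking enzyme for full effect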
SENP7 inh: SENP7 protease inhibitors, primary screen, biochemical, luminescence, uHTS; 1.5% of 330,000 active; recombinant SENP7, Z-RLRGG-aminoluciferin luminescence, 40 min; Sentrin-specific protease 7 (Homo sapiens), Q9BQF6; AID 434973, 2010; inhibition, % at 5 µM;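 active = inhibition above about 50% at the single test dose, limit read from the data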;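 also: plate controls were DMSO with enzyme for no effect and no enzyme buffer wells for full effect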
Target sequence (Q9BQF6 706-1050 limits assumed): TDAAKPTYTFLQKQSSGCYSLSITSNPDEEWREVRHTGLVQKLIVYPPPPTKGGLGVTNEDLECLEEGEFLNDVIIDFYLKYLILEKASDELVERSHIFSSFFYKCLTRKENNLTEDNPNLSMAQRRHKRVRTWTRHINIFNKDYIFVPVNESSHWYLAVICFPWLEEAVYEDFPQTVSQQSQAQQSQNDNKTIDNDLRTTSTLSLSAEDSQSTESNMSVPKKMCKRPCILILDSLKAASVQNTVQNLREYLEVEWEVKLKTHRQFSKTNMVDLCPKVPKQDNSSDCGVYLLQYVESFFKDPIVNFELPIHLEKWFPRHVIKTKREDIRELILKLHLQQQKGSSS
Platelet DG rel: inhibitors of platelet dense granule secretion, primary screen, cell-based, MLPCN, human platelets. human platelet-rich plasma, SFLLRN dense granule ATP release, luminescence. inhibition, %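 (compounds screened at 7.5 µM in platelet-rich plasma)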. 0.22% of 300,000 active;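 active = mean replicate score, as percent of positive control, at or above 50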
SENP8 confirm: SENP8 protease inhibitors, retest, confirmation, biochemical, luminescence, single concentration; shares compounds with SENP7 inh; Recombinant SENP8, Z-RLRGG-aminoluciferin luminescence, 60 min; inhibition, % at 12.5 µM; 40% of 6,200 active; AID 488912, 2010;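 active = mean inhibition across replicates above about 50%, limit read from the data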
SENP6 conf: SENP6 protease inhibitors, confirmation, biochemical, luminescence, single concentration | AID 488915, 2010 | recombinant SENP6, Z-RLRGG-aminoluciferin luminescence | 58% of 6,200 active | shares compounds with SENP7 inh | inhibition, % at 12.5 µM
SENP7 confirm: SENP7 protease inhibitors, retest, confirmation, biochemical, luminescence, single concentration | shares compounds with SENP7 inh | recombinant SENP7, Z-RLRGG-aminoluciferin luminescence, 40 min | inhibition, % at 12.5 µM | 69% of 6,200 active | AID 488917, 2010
Casp3 select: caspase-3 protease inhibitors, confirmation, selectivity assay for SENP inhibitor project, biochemical, single concentration | 60% of 6,200 active | inhibition, % at 12.5 µM | shares compounds with SENP7 inh | purified caspase-3, Z-DEVD-aminoluciferin luminescence, 60 min;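 active = mean inhibition above about 50%, limit read from the data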;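 also: plate controls were enzyme with DMSO for no effect and wells without caspase-3 for full effect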
SENP luc ctr: interferes with luciferase luminescence in SENP counter-screen | shares compounds with SENP7 inh | Pre-incubated SENP8/Z-RLRGG-aminoluciferin, luciferase luminescence interference | inhibition, % at 12.5 µM | 39% of 6,200 active;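 active = mean inhibition above about 50% when retested at one dose, limit read from the data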;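 also: plate controls were DMSO wells with completed reaction for no effect and substrate without enzyme for full effect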
* hit, by the source's call; ? = inconclusive; nt = not tested or not shown.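 The calls were made as follows, unless noted: active = mean inhibition above about 50% in the one-dose retest (limit read from the data); inactive = the rest.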

SMILES	SENP8 block-1	SENP8 block-2	SENP1 inh	SENP6 block	SENP7 inh	Platelet DG rel	SENP8 confirm	SENP6 conf	SENP7 confirm	Casp3 select	SENP luc ctr
O=C(O)c1cccc(N/N=C/c2ccc(F)c(F)c2)c1	94*	-19	0	101*	2	3	99*	99*	102*	86*	98*
CCOc1ccc(N2C(=O)CN(O)C=C3N=c4ccccc4=C32)cc1	10	nt	nt	19	5	1	nt	nt	nt	nt	nt
CC(c1ccon1)N(C)C(=O)c1ccc2nc(Cc3cccc(Cl)c3)oc2c1 (stereo unspecified)	-3	11	2	-9	-7	-5	nt	nt	nt	nt	nt
COc1ccc(/C=N/Nc2nccnc2Cl)cc1	95*	-106	2	95*	97*	82*	98*	99*	103*	99*	97*
O=C(O)c1ccc(N/N=C/c2ccc(OC(=O)c3ccccc3Cl)cc2)cc1	90*	-22	-2	91*	47	1	76*	96*	98*	45	7
O=C(Nc1ccccc1)Nc1ccc(C(=O)N2CCCC2)cc1	94*	12	1	97*	97*	58*	96*	97*	102*	98*	74*
CCN(Cc1ccc2c(c1)OCO2)C(=O)/C=C/c1cccc(Br)c1	-13	2	0	-6	-4	3	nt	nt	nt	nt	nt
COc1ccc2oc(=O)c(-c3nc(C)cs3)cc2c1	75*	-294	-28	48	92*	nt	-11	21	24	32	12
Cc1ccc(-c2cc3c(N=O)c4ccccc4c-3n[nH]2)cc1	23	0	-1	100*	101*	?	39	30	21	55*	8
CCOC(=O)C1CCN(CC(C)(C)NS(=O)(=O)c2ccc(Cl)cc2)CC1	6	10	-2	-2	-6	-3	nt	nt	nt	nt	nt
Cc1cccc(NC(=O)c2csnn2)n1	-9	-7	0	-9	-10	3	nt	nt	nt	nt	nt
N#Cc1c(N2CCN(c3ccc(F)cc3)CC2)nc(N)c2c(N)nc3c(c12)CC(=O)N3C1CC1	nt	-328	-23	nt	nt	nt	nt	nt	nt	nt	nt
COc1cc(/C=N/NC(=O)c2ccncc2)c([N+](=O)[O-])cc1OC	-6	21	5	-9	-5	-5	nt	nt	nt	nt	nt
Fc1cccc(C2NN=C(c3ccccc3)S2)c1 (stereo unspecified)	52*	-72	-2	92*	97*	17	29	54*	80*	65*	14
CN=c1scc(C)n1/N=C/c1ccc(O)c(O)c1O	-10	14	-1	26	-8	16	nt	nt	nt	nt	nt
O=C(/C=C/Nc1cccc(F)c1)c1ccco1	52*	-265	-77	82*	73*	13	-10	72*	94*	85*	78*
Cn1ccc(C(=O)NC(=S)Nc2ccc([N+](=O)[O-])cc2O)n1	56*	17	1	72*	54*	nt	74*	72*	93*	75*	78*
Cc1ccc(-n2nc3cc(C)c(NC(=S)NC(=O)/C=C/c4ccco4)cc3n2)cc1	10	-162	-17	33	-1	8	nt	nt	nt	nt	nt
Cc1ccc2nc(CCCc3nc4ccc(C)cc4[nH]3)[nH]c2c1	-2	7	1	1	-2	-7	nt	nt	nt	nt	nt
O=C(NNC(=O)c1ccc(-c2ccccc2)cc1)c1ccccc1	30	10	3	-5	62*	5	34	41	82*	80*	47
CC(OC(=O)C1CCN(S(=O)(=O)c2ccc3c(c2)OCCO3)CC1)C(=O)NC1(C#N)CCCCC1 (stereo unspecified)	nt	3	1	nt	nt	nt	nt	nt	nt	nt	nt
CCOC(=O)C1=C(C)NC(C)=C(C(=O)OCC)C1C(=O)OCC(=O)N(C)Cc1ccccc1	4	-390	-2	-1	-11	nt	nt	nt	nt	nt	nt
Cc1nn(-c2ccccc2)c(Cl)c1/C=N/Nc1ccc(Cl)c(C(=O)O)c1	97*	-16	1	100*	92*	9	99*	100*	103*	85*	80*
O=C(Nc1ccc(F)cc1)/C(Cl)=C/c1ccccc1	79*	11	1	3	88*	8	-11	79*	96*	72*	14
COc1ccc(NC(=O)Nc2ccc3c(c2)CC(=O)N([C@H](C)CO)C[C@H](C)[C@H](CN(C)Cc2ccc(C(=O)O)cc2)O3)cc1	3	4	2	-7	-7	nt	nt	nt	nt	nt	nt
SMILES	SENP8 block-1	SENP8 block-2	SENP1 inh	SENP6 block	SENP7 inh	Platelet DG rel	SENP8 confirm	SENP6 conf	SENP7 confirm	Casp3 select	SENP luc ctr
CC(C)c1cc(C(=O)Nc2cccnc2)no1	40	13	-1	62*	63*	5	61*	56*	86*	88*	65*
CCN(Cc1ccccc1)c1ccc(N=Nc2nn(C)c(C)c2[N+](=O)[O-])cc1	3	39	5	-32	-4	7	nt	nt	nt	nt	nt
Cc1ccc(CSc2ccc(-c3ccco3)nn2)cc1	-1	0	4	84*	68*	27	33	77*	96*	69*	30
O=C(NCc1ccc(F)cc1)c1cnn2ccccc12	-16	-186	2	-7	6	-6	nt	nt	nt	nt	nt
CC(C)C1Nc2ccc(C(=O)NC3CCCCC3)cc2NC1=O (stereo unspecified)	-3	-39	0	-42	8	-4	nt	nt	nt	nt	nt
O=C(NC(=S)Nc1ccccc1C(=O)O)c1cncc(Br)c1	11	-72	-3	3	-1	-1	nt	nt	nt	nt	nt
CC(=O)c1ccccn1	-12	7	1	-14	1	16	nt	nt	nt	nt	nt
CC1(C(=O)Nc2ccc3c(c2)OCCO3)CCN1Cc1ccc(-c2ccccn2)cc1 (stereo unspecified)	nt	18	2	nt	nt	nt	nt	nt	nt	nt	nt
ClC(=C\c1ccccc1)/C=N/N1CCN(c2ccccn2)CC1	-13	8	2	26	54*	-8	5	6	17	31	5
COc1cccc(NC(=O)N(C)C[C@H]2Oc3ncc(Br)cc3C(=O)N([C@H](C)CO)C[C@H]2C)c1	nt	-29	0	nt	nt	nt	nt	nt	nt	nt	nt
